Screening results (PubChem BioAssay)
Glyco luc inh – blocks N-linked glycosylation in D54 reporter cells | D54 ERlucT glycosylation luciferase reporter, 24 h; percent of 100 nM tunicamycin response | reporter increase, % at 12.5 µM | 0.23% of 360,000 active;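 active = mean luciferase reporter signal, scaled so untreated is 0 and the glycosylation-blocking control 100, at or above a set limit in every replicate; inconclusive = mean reaches the limit but not every replicate does; inactive = mean below the limit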;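 also: luciferase carries N-glycosylation sites so blocking glycosylation raises the light; 0% = median of neutral control wells and 100% = median of 100 nM tunicamycin wells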
UCH37 DUB inh – inhibitors of human deubiquitinating enzyme UCH37 | purified proteasome/UCH37, Ub-AMC cleavage fluorescence | Q9Y5K5 | 0.33% of 330,000 active | inhibition, % (test concentration not listed);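 active = mean inhibition over replicate wells above about 20%, limit read from the data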;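 also: 0% = compound-free wells with enzyme and 100% = wells lacking proteasome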
Target sequence (Q9Y5K5 whole entry, looked up): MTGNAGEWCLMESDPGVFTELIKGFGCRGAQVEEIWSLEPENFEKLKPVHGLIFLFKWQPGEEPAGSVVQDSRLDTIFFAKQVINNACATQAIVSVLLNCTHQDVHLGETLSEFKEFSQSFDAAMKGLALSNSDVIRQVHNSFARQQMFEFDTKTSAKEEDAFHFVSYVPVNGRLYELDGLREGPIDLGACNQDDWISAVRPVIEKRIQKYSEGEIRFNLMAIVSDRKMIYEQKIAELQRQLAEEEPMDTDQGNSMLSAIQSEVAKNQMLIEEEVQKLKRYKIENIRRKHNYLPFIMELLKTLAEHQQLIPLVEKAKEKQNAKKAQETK
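system = Proteasome-associated human UCH37 deubiquitinase | amount = 0.15 nM proteasome as dispensed | medium = pH 7.4 Tris-HCl (50 mM) with ovalbumin, ATP-MgCl2, DTT | incubation = 30 min preincubation with enzyme, 25 min cleavage at room temperature | detection = AMC fluorescence 355/460 nm | read-out basis = percent inhibition | controls = no-proteasome and no-compound wells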
aDG glyco up – increases alpha dystroglycan glycosylation; 0.22% of 360,000 active; activation, % at 10 µM; Pro5-aDG cells, alpha-DG glycosylation AlphaScreen (IIH6); 0% Pro5, 100% B10-LARGE cell signal;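 active = activation of at least 8% versus controls, or a plate z-score of at least 8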;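 also: Pro5 are CHO cells carrying HIG-tagged alpha-DG that lacks glycosylation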
Vif imaging – HIV Vif inhibition. HEK293T cells, Vif self-association by quenched fluorescence, imaging, 24 h. inhibition, % at 7.49 µM. 0.35% of 340,000 active; in the data active = inhibition above about 50%, passing the limit was not always enough; inconclusive = no clear call, values can overlap the other calls; inactive = below about 31%
MsrA inh – inhibits bovine methionine sulfoxide reductase A | purified bovine MsrA, absorbance read-out | inhibition, % at 15.5 µM | 0.75% of 360,000 active | AID 651718; in the data active = inhibition above about 4.5%;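 also: 0% = vehicle wells with enzyme and 100% = reference inhibitor wells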
bovine MsrA act – activators of bovine methionine sulfoxide reductase A | purified bovine MsrA, absorbance read-out | activation, % at 10.6 µM | 0.3% of 360,000 active; in the data active = activation above about 7.5%;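 also: 0% = vehicle and 100% = reference activator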
Numbers without * were called inactive; i = inactive; ? = inconclusive; · = no result shown. Rows were chosen to be rich in hits. Some 1.9% of all compounds tested hit in one or more screens of this group.

SMILES	Glyco luc inh	UCH37 DUB inh	aDG glyco up	Vif imaging	MsrA inh	bovine MsrA act
O=C(O)c1cc(O)ccc1N=Nc1ccccc1	-3	18	0	-1	4.6*	-2
CCOc1cccc(-c2c(C(=O)NN=Cc3ccc(C)s3)nnn2-c2nonc2N)c1	·	3	·	·	·	·
COc1cc(CCC(=O)Nc2nnc(C)s2)cc(OC)c1OC	33*	1	0	5	-1	-2
COc1ccccc1-c1cc(C(F)(F)F)nc(S(=O)(=O)CCCC(=O)NC(C)C)n1	-7	-18	-1	?	0	-10
O=C(/C=C/c1ccco1)Nc1ccc(Oc2ccc(Cl)cc2)cc1	10	4	0	63*	0	3
COC(=O)c1sccc1NC(=O)c1ccc(C)o1	1	5	0	1	1	-1
O=C(NN=Cc1ccncc1)c1nc2ccccc2c(=O)[nH]1	·	6	·	·	·	·
Cc1cnc(NC(=O)c2cc3c(C)nn(-c4ccccc4)c3s2)s1	0	-124	0	53*	0	-11
COc1ccc(NC(=O)CC(C)=NNC(=O)c2cccs2)c([N+](=O)[O-])c1	·	3	·	·	·	·
COc1cc(CNC2CCCC2)c(Br)cc1OC1CCCC1	-4	-1	0	·	0	-5
CCOc1nc(N2CCCCC2)nc(-n2cc(-c3ccccc3)nn2)n1	1	5	0	55*	-1	0
C[C@@H](NC(=O)c1nc[nH]c1C(=O)N1CCN(c2ccccc2)CC1)c1ccccc1	28*	2	0	3	-1	-3
COc1cc(-c2coc3c(C(=O)NCc4ccc(OC)c(OC)c4)cccc23)ccc1O	91*	·	1	-33	1	-1
CSc1sc(C)cc1C=NO	·	1	·	·	·	·
Cc1cccc(NC(=O)CCC(=O)NN=Cc2ccco2)c1C	·	0	·	·	·	·
Nc1ccc2nc(-c3ccc(Cl)cc3)[nH]c2c1	-1	i	0	5	2	-1
O=C(NN=Cc1c(F)cccc1Cl)c1cc(C2CC2)[nH]n1	·	0	·	·	·	·
O=C(O)c1cccc(Cn2c(Cl)c(C=NNC(=O)c3ccccc3Cl)sc2=O)c1	·	-2	·	·	·	·
C#Cc1ccccc1OCCCN1CCC(C(O)(c2ccccc2)c2ccccc2)CC1	·	·	1	·	1	0
O=C(NCCc1csc(-c2ccccc2)n1)c1c(F)cccc1F	-2	2	0	-1	1	-1
Cc1ccc2cc(CN(CC3CCCO3)C(=O)NC3CCCCC3)c(=O)[nH]c2c1C (stereo unspecified)	-1	-3	0	-13	0	0
N=c1n(CC(=O)c2ccc(Br)cc2)c2ccccc2n1Cc1ccccc1	-5	0	9.1*	-6	1	1
CCOc1ccc(/C=N/NC(=O)c2cc3c(OC)cccc3[nH]2)cc1	50*	·	0	-12	0	-4
CC(=NNC(=O)C1CCN(S(=O)(=O)c2ccc(C)cc2)CC1)c1cccc([N+](=O)[O-])c1	·	4	·	·	·	·
O=C(CSCc1ccccc1Br)NN=Cc1ccccc1C(=O)O	·	0	·	·	·	·
SMILES	Glyco luc inh	UCH37 DUB inh	aDG glyco up	Vif imaging	MsrA inh	bovine MsrA act
COc1ccc(C=NNC(=S)NCCc2ccccc2)cc1	·	3	·	·	·	·
COC(=O)c1ccc(C=NNc2nc3ccccc3[nH]2)cc1	·	5	·	·	·	·
COc1ccc(OCc2cc(/C=N\NC(=O)c3ccccc3)ccc2OC)cc1	17	·	0	1	1	-4
Nc1cc(C(=O)NN=Cc2cccc([N+](=O)[O-])c2)n[nH]c1=O	·	0	·	·	·	·
NC(=O)c1nsc(C(=O)N(c2cccc(F)c2)C(C(=O)NC2CCCC2)c2ccc(O)cc2)c1N (stereo unspecified)	-5	-115	0	91*	1	-4
CCOc1ccc(-c2cc(C(=O)NN=C(C)c3cccnc3)c3ccccc3n2)c(OCC)c1	·	-69	·	·	·	·
COc1ccc(NC(=O)ON=Cc2ccncc2)cc1	·	4	·	·	·	·
CCN(CC)CC(=O)Nc1cccc2c1C(=O)c1ccccc1C2=O	7	1	0	5	1	-2
Cc1c(C=NNC(=O)C(C)(C)Oc2ccc(Cl)cc2)cnn1C	·	-2	·	·	·	·
COc1cc(OC)cc(C(=O)N[C@H](C(=O)Nc2ccc3c(c2)OCO3)C(C)C)c1	-2	2	1	91*	-1	-12
Cc1ccccc1C(=O)Nc1ccc(C(=O)N/N=C/c2ccc(O)cc2)cc1	-3	·	0	70*	4	-5
COc1cccc(C(=O)NCCCNC(=O)c2cccnc2)c1	0	1	0	87*	0	-4
CC(C)Oc1c(Br)cc(Br)cc1C=NNC(N)=S	·	8	·	·	·	·
CC(C)C(=NNS(=O)(=O)c1ccc(Br)cc1)c1cccs1	·	4	·	·	·	·
Cc1[nH]c(C)c(C(=O)/C=C/c2ccc([N+](=O)[O-])cc2)c1C	42*	7	0	22	2	-1
NC(=O)NC(CCC(=O)O)C(=O)O (stereo unspecified)	0	5	0	65*	1	-2
O=C1CC(c2ccccc2)CC(O)=C1C=NCCCO (stereo unspecified)	2	22*	2	·	1	1
O=C1CC(c2ccccc2)CC(O)=C1C=Nc1ccccc1Cl (stereo unspecified)	1	-14	0	-13	0	-3
CCOc1ccc(NC(=O)Cn2c(=O)oc3ccccc32)cc1	2	30*	0	-4	0	0
COc1cc(NC(=S)N2CCC(C(N)=O)CC2)cc(OC)c1	3	4	0	9	0	3
CC(CN(C)Cc1ccccc1)OC(=O)c1ccccc1F (stereo unspecified)	1	1	0	-10	0	-1
S=c1nc(Cc2ccccc2)[nH]c2ccccc12	6	8	0	68*	1	-4
COc1cccc(-c2sc3ccc(OC)cc3c2C#CC2(O)CCCCC2)c1	-1	·	0	-3	4.7*	-5
Cc1cccc2cc(/C=C/C(=O)c3ccco3)c(Cl)nc12	31*	6	0	-2	0	-3
O=C(NN=Cc1cc(Br)cc(Br)c1O)c1ccncc1	·	-1	·	·	·	·
Cc1ccc(S(=O)(=O)N=C(c2ccccc2)N(C)S(=O)(=O)c2ccccc2)cc1	·	4	·	·	·	·
CC(C)C(=O)Nc1ccc(C(=O)N/N=C/C2CC3C=CC2C3)cc1 (stereo unspecified)	-2	·	0	58*	0	-10
COc1ccc(C=NNC(=O)c2cnccn2)cc1O	·	3	·	·	·	·
O=c1c2ccccc2nc(/C=C/c2ccccc2)n1CCCO	0	3	0	·	4.6*	-14
